Key:
[1] = tested on: Plasmodium falciparum; experiment: ST_JUDE: Plasmodium falciparum 3D7 EC50 (uM) as measured by SYBR green dye; format: functional, organism-based
[2] = tested on: Plasmodium falciparum; experiment: ST_JUDE: Plasmodium falciparum K1 EC50 (uM) as measured by SYBR green dye; format: functional, organism-based
[3] = tested on: Plasmodium falciparum; experiment: ST_JUDE: Cytotoxicity against Plasmodium falciparum 3D7; format: functional, organism-based
Method in brief: (§1)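 Asexual P. falciparum grown in human erythrocytes, exposed to compounds for 72 h, and growth read as the DNA quantity in treated versus control cultures. Dose-response run at 12 concentrations from 10 μM to 5 nM.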

[4] = tested on: Plasmodium falciparum; experiment: ST_JUDE: Cytotoxicity against Plasmodium falciparum K1; format: functional, organism-based; method in brief: as §1
[5] = tested on: Plasmodium falciparum; experiment: ST_JUDE: Cytotoxicity against Plasmodium falciparum V1/S; format: functional, organism-based
[6] = tested on: Toxoplasma gondii; experiment: ST_JUDE: Growth inhibition of to Toxoplasma gondii, in human U-2OS cells, as measured by luciferase.; format: functional, organism-based; details: RH, U2OS
Method in brief: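 T. gondii parasites engineered to express luciferase; drug sensitivity read by luminescence.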

[7] = tested on: Trypanosoma brucei; experiment: ST_JUDE: Cytotoxicity using luciferase to measure ATP as an indicator of the viability of Trypanosoma brucei; format: functional, organism-based
[8] = tested on: Leishmania major; experiment: ST_JUDE: Cytotoxicity using Alamar Blue to measure viability of Leishmania major; format: functional, organism-based
Method in brief: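 L. major promastigotes; drug susceptibility read with Alamar Blue.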

[9] = ST_JUDE: Cytotoxicity using luciferase to measure ATP as an indicator of the viability of human foreskin fibroblast cells (BJ); format: toxicity, cell-based
[10] = ST_JUDE: Cytotoxicity using luciferase to measure ATP as an indicator of the viability of human epithelial hepatocellular carcinoma cells (HepG2); format: toxicity, cell-based
[11] = ST_JUDE: Cytotoxicity using luciferase to measure ATP as an indicator of the viability of human epithelial embryonic kidney cells (HEK293); format: toxicity, cell-based
[12] = ST_JUDE: Cytotoxicity using luciferase to measure ATP as an indicator of the viability of human Burkitt''s lymphoma lymphoblast cells (Raji); format: toxicity, cell-based
[13] = tested on: Plasmodium falciparum; experiment: ST_JUDE: Cytotoxicity against Plasmodium falciparum Dd2; format: functional, organism-based
[14] = tested on: Plasmodium falciparum; experiment: ST_JUDE: Cytotoxicity against Plasmodium falciparum W2; format: functional, organism-based
[15] = tested on: Plasmodium falciparum; experiment: ST_JUDE: Cytotoxicity against Plasmodium falciparum SB-A6; format: functional, organism-based
[16] = tested on: Plasmodium falciparum; experiment: ST_JUDE: Cytotoxicity against Plasmodium falciparum D10 transfected with yeast DHOD; format: functional, organism-based

SMILES: Cc1ccc2c(c1)N(C)/C(=C/c1cccc[n+]1C)S2
- EC50 [1]: 0.247 µM
- EC50 [2]: 0.179 µM
- EC50 [3]: 0.588 µM
- EC50 [4]: 0.675 µM
- EC50 [5]: 0.566 µM
- EC50 [6]: > 12.6 µM
- EC50 [7]: 1.05 µM
- EC50 [8]: 0.0107 µM
- EC50 [9]: > 23 µM
- EC50 [10]: > 23 µM
- EC50 [11]: > 23 µM
- EC50 [12]: 2.18 µM
- EC50 [13]: 0.645 µM
- EC50 [14]: 1.11 µM
- EC50 [15]: 1.03 µM
- EC50 [16]: 0.859 µM

SMILES: CCN(CC)CCCOC(=O)c1c(C)oc2cc3c(C(=O)OCCCN(CC)CC)c(C)oc3cc12
- EC50 [1]: 0.538 µM
- EC50 [2]: 1.27 µM
- EC50 [3]: 2.14 µM
- EC50 [4]: 2.89 µM
- EC50 [5]: > 9.98 µM
- EC50 [6]: 10.9 µM
- EC50 [7]: 5.22 µM
- EC50 [8]: > 16.6 µM
- EC50 [9]: > 38.9 µM
- EC50 [10]: 4.71 µM
- EC50 [11]: 29.2 µM
- EC50 [12]: 23.7 µM
- EC50 [13]: 0.273 µM
- EC50 [14]: 0.789 µM
- EC50 [15]: 0.537 µM
- EC50 [16]: 1.73 µM

SMILES: CO/C(O)=C1\C(C)=NC2=C(C(=O)CC(c3ccc(OC)c(OC)c3)C2)C1c1ccccc1C (stereo not drawn)
- EC50 [1]: 0.424 µM
- EC50 [2]: 0.117 µM
- EC50 [3]: 0.309 µM
- EC50 [4]: 0.22 µM
- EC50 [5]: 0.254 µM
- EC50 [6]: > 22.7 µM
- EC50 [7]: 17 µM
- EC50 [8]: > 17.7 µM
- EC50 [9]: > 41.4 µM
- EC50 [10]: > 41.4 µM
- EC50 [11]: > 41.4 µM
- EC50 [12]: > 41.4 µM
- EC50 [13]: 0.577 µM
- EC50 [14]: 0.225 µM
- EC50 [15]: 0.176 µM
- EC50 [16]: 0.196 µM

SMILES: COc1ccc(Nc2cc(C)c3ccc(O)cc3n2)cc1
- EC50 [1]: 0.545 µM
- EC50 [2]: 0.216 µM
- EC50 [3]: 0.688 µM
- EC50 [4]: 0.241 µM
- EC50 [5]: 0.307 µM
- EC50 [6]: 25.4 µM
- EC50 [7]: > 45.4 µM
- EC50 [8]: > 20.3 µM
- EC50 [9]: > 47.4 µM
- EC50 [10]: 43 µM
- EC50 [11]: > 47.4 µM
- EC50 [12]: > 47.4 µM
- EC50 [13]: 0.709 µM
- EC50 [14]: 0.284 µM
- EC50 [15]: 1.23 µM
- EC50 [16]: 1.07 µM

SMILES: Cc1ccc(NC(=O)C2c3ccccc3C(=O)N(CC(C)C)C2c2cccs2)c(Cl)c1 (stereo not drawn)
- EC50 [1]: 0.463 µM
- EC50 [2]: 0.747 µM
- EC50 [3]: > 11.3 µM
- EC50 [4]: > 11.3 µM
- EC50 [5]: 1.18 µM
- EC50 [6]: > 24.1 µM
- EC50 [7]: 8.03 µM
- EC50 [8]: > 18.9 µM
- EC50 [9]: > 44.1 µM
- EC50 [10]: > 44.1 µM
- EC50 [11]: > 44.1 µM
- EC50 [12]: > 44.1 µM
- EC50 [13]: 0.981 µM
- EC50 [14]: 0.849 µM
- EC50 [15]: 0.741 µM
- EC50 [16]: 0.628 µM

SMILES: CC(C)c1ccccc1Oc1c(C(F)(F)F)oc2c(CN3CCN(C)CC3)c(O)ccc2c1=O
- EC50 [1]: 0.72 µM
- EC50 [2]: 0.224 µM
- EC50 [3]: 0.184 µM
- EC50 [4]: 0.159 µM
- EC50 [5]: 0.178 µM
- EC50 [6]: > 11.5 µM
- EC50 [7]: > 20.1 µM
- EC50 [8]: 0.327 µM
- EC50 [9]: > 21 µM
- EC50 [10]: > 21 µM
- EC50 [11]: > 21 µM
- EC50 [12]: > 21 µM
- EC50 [13]: 1.81 µM
- EC50 [14]: 0.252 µM
- EC50 [15]: 0.334 µM
- EC50 [16]: 0.231 µM

SMILES: CCOc1cc(C2CC(=O)NC3=C2C(=O)CC(c2ccccc2Cl)C3)cc(Cl)c1O (stereo not drawn)
- EC50 [1]: 0.5 µM
- EC50 [2]: 0.212 µM
- EC50 [3]: 0.89 µM
- EC50 [4]: 0.916 µM
- EC50 [5]: 1.08 µM
- EC50 [6]: > 23.7 µM
- EC50 [7]: 19.7 µM
- EC50 [8]: > 18.5 µM
- EC50 [9]: > 43.2 µM
- EC50 [10]: > 43.2 µM
- EC50 [11]: > 43.2 µM
- EC50 [12]: > 43.2 µM
- EC50 [13]: 1.02 µM
- EC50 [14]: 0.86 µM
- EC50 [15]: 1.15 µM
- EC50 [16]: 1.21 µM

SMILES: O=C(c1ccccc1)N1CCN(c2ccccc2NC(=O)C(Cl)(Cl)Cl)CC1
- EC50 [1]: 1.45 µM
- EC50 [2]: 0.877 µM
- EC50 [3]: 0.918 µM
- EC50 [4]: 0.838 µM
- EC50 [5]: 1.11 µM
- EC50 [6]: > 18.4 µM
- EC50 [7]: 26.8 µM
- EC50 [8]: > 14.4 µM
- EC50 [9]: > 33.7 µM
- EC50 [10]: > 33.7 µM
- EC50 [11]: > 33.7 µM
- EC50 [12]: > 33.7 µM
- EC50 [13]: 2.77 µM
- EC50 [14]: > 8.65 µM
- EC50 [15]: 1.34 µM
- EC50 [16]: 4.19 µM
